Data set [1] deals with Brain. Description: Drug uptake in rhesus monkey brain at 115.5 MBq, iv by PET analysis in presence of tariquidar. Type of data set: ADME, organism-based, Macaca mulatta. The following applies: in vivo.
Data set [2] has as its system Hippocampus. The experiment in a line: Drug uptake in rhesus monkey hippocampus at 115.5 MBq, iv after >30 seconds by PET analysis. Type of data set: ADME, organism-based, Macaca mulatta. As to conditions: in vivo; call rule not given here. The method, boiled down:
(§1)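 A single rhesus monkey, thiamylal induction then 1.5% isoflurane; 90 min 3D dynamic PET after transmission scan; [11C] tracer bolus via crural vein (115.5 MBq at baseline; 87.7 MBq after tariquidar 8 mg/kg iv over 10 min, 0.25 h before). ROIs on individual MRI; decay-corrected %SUV.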

Data set [3] in a line: Drug uptake in rhesus monkey cerebellum at 115.5 MBq, iv after >30 seconds by PET analysis. Type of data set: ADME, organism-based, Macaca mulatta. As to conditions: in vivo. The gist of the method:
as §1

Data set [4] in a line: Drug uptake in rhesus monkey neocortex at 115.5 MBq, iv after >30 seconds by PET analysis. It is filed as ADME, organism-based, Macaca mulatta. The following applies: in vivo. The method, boiled down:
as §1

Data set [5] is described as follows: Drug uptake in rhesus monkey cerebellum at 115.5 MBq, iv after 30 seconds by PET analysis. Type of data set: ADME, organism-based, Macaca mulatta. As to conditions: in vivo, 0.5 min. The gist of the method:
as §1

For data set [6], the system named is Hippocampus. The experiment in a line: Drug uptake in rhesus monkey hippocampus at 115.5 MBq, iv after 30 seconds by PET analysis. It is filed as ADME, organism-based, Macaca mulatta. As to conditions: in vivo, 0.5 min. The gist of the method:
as §1

Data set [7] relates to Thalamus. The experiment in a line: Drug uptake in P-gp-knockout rat thalamus at 78.7 to 189.8 MBq, iv after 90 mins by PET analysis in presence of 10 mg/kg, po unlabeled compound. It is filed as ADME, organism-based. Also on record: dose 10 mg/kg, route oral. As to conditions: in vivo, 1.5 h. The method, boiled down:
(§2)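 Male Mdr1a-knockout rats (410−500 g) under 1.5% isoflurane at 37 °C; [11C] tracer 78.7−189.8 MBq by tail vein. 90 min list-mode microPET scan with filtered back-projection; ROIs drawn on MRI template; decay-corrected %ID/mL, n = 3. Blocking: unlabeled compound 10 mg/kg po in 5% DMSO/10% cremophor in 10 mM HCl, given 1 h before tracer.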

Data set [8] is described as follows: Drug uptake in P-gp-knockout rat neocortex at 78.7 to 189.8 MBq, iv after 90 mins by PET analysis in presence of 10 mg/kg, po unlabeled compound. It is filed as ADME, organism-based. On the set-up: dose 10 mg/kg, route oral. As to conditions: in vivo, 1.5 h. The gist of the method: as §2
Data set [9] concerns Hippocampus. The experiment in a line: Drug uptake in P-gp-knockout rat hippocampus at 78.7 to 189.8 MBq, iv after 90 mins by PET analysis in presence of 10 mg/kg, po unlabeled compound. It is filed as ADME, organism-based. Also on record: dose 10 mg/kg, route oral. The following applies: in vivo, 1.5 h. The method, boiled down:
as §2

For data set [10], the system named is Cerebellum. Description: Drug uptake in P-gp-knockout rat cerebellum at 78.7 to 189.8 MBq, iv after 90 mins by PET analysis in presence of 10 mg/kg, po unlabeled compound. Type of data set: ADME, organism-based. On the set-up: dose 10 mg/kg, route oral. The following applies: in vivo, 1.5 h. The method, boiled down:
as §2

For data set [11], the system named is Thalamus. The experiment in a line: Drug uptake in P-gp-knockout rat thalamus at 78.7 to 189.8 MBq, iv after 90 mins by PET analysis. As to conditions: in vivo, 1.5 h. It is filed as ADME, organism-based. The gist of the method:
as §2

A short description of data set [12]: Drug uptake in rhesus monkey neocortex at 115.5 MBq, iv after 30 seconds by PET analysis. Type of data set: ADME, organism-based, Macaca mulatta. The following applies: in vivo, 0.5 min. The method, boiled down: as §1
Data set [13] in a line: Metabolic stability in P-gp-knockout rat brain assessed as unmetabolized drug level at 330 MBq after 30 min by HPLC chromatogram analysis. Type of data set: ADME, tissue-based. The following applies: read-out: Stability. The method, boiled down: (§3)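 Mdr1a-knockout rat (450 g) given [11C] tracer 330 MBq iv and decapitated at 30 min. Plasma deproteinised with MeCN; half-brain homogenised in 50% aqueous MeCN and deproteinised. Supernatants run on C18 radio-HPLC (MeCN/H2O/TEA 5/5/0.01, 1.5 mL/min). Parent % = parent peak area/total peak area × 100, decay corrected; n = 1.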

A short description of data set [14]: Metabolic stability in P-gp-knockout rat plasma assessed as unmetabolized drug level at 330 MBq after 30 min by HPLC chromatogram analysis. It is filed as ADME, cell-free. As to conditions: read-out: Stability. The gist of the method: as §3
The subject of data set [15] is Brain. The experiment in a line: Ex vivo drug uptake in P-gp-knockout rat brain assessed as retention time at 330 MBq after 30 min by HPLC chromatogram analysis. As to conditions: 0.5 h. Type of data set: ADME, tissue-based. The gist of the method:
as §3

Data set [16] concerns Brain. The experiment in a line: Ex vivo drug metabolism in P-gp-knockout rat brain assessed as retention time at 330 MBq after 30 min by HPLC chromatogram analysis. Type of data set: ADME, tissue-based. As to conditions: 0.5 h. The method, boiled down: as §3
For data set [17], the system named is Hippocampus. Description: Drug uptake in P-gp-knockout rat hippocampus at 78.7 to 189.8 MBq, iv after 90 mins by PET analysis. It is filed as ADME, organism-based. The following applies: in vivo, 1.5 h. The gist of the method:
as §2

Data set [18] in a line: Drug uptake in P-gp-knockout rat neocortex at 78.7 to 189.8 MBq, iv after 90 mins by PET analysis. It is filed as ADME, organism-based. The following applies: in vivo, 1.5 h. The method, boiled down: as §2
A short description of data set [19]: Octanol-phosphate buffer partition coefficient, log D of the compound at pH 7.4 by Shake flask method. It is filed as physicochemical. The gist of the method:
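[11C]-labelled compound (about 200 000 cpm) in n-octanol and 0.1 M PBS pH 7.4, vortexed 3 min at rt and centrifuged; weighed aliquots of each phase γ-counted, with the organic layer repartitioned until stable. log D = log(cpm/g octanol ÷ cpm/g PBS); triplicate.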

The structures appear in SMILES notation.

The logD is the decadic logarithm of the distribution of all forms, ionised or not, between an organic phase and buffer at a given pH.

Consider `Cc1ncc(OC[C@@]2(c3cccc(F)c3)C[C@H]2C(=O)Nc2ccc(F)cn2)c(CO[11CH3])n1`, for which the Drug uptake result in [1] is given as “Active”; in data set [2], “Not Active”; in data set [3] it was “Not Active”; in [4] it was “Not Active”; in data set [5], “Active”; in data set [6], “Active”. Besides, the Drug uptake result in [7] was “Active”; in [8] it was “Not Active”; in [9], “Not Active”; in data set [10], “Not Active”; in data set [11], “Active”; in data set [12], “Active”. Further, the Drug uptake entry in data set [17] and in data set [18] was “Active” throughout. Further, the remaining at 0.5 h amounted to 54% in data set [13] and 12% in data set [14]. Moreover, the Retention_time is 5.2 min in data set [15] and 2 min in [16]. In data set [19], this compound had a logD of 2.97.
